According to article PMC12484386 (Journal of Clinical Pharmacology, 2025):

Experiments:
[1] = cited from earlier work
[2] = Plasma protein binding in human plasma at 1-10 µM; format: in vitro ADME
Hepatic impairment study = format: in vivo, human
In short: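 Open-label single oral dose after ≥10 h overnight fast, held to 2 h postdose: Child-Pugh B (n=8) 2 mg; matched normal hepatic function (n=8) 5 mg. Parent and M11 plasma sampled predose to 240 h by validated LC-MS/MS (1.00-750 ng/mL). Data dose-normalized to 5 mg. Ln-transformed parameters by one-way ANOVA, cohort fixed; GMR and 90% CI back-transformed; unbound parameters analysed likewise.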

Renal impairment study = format: in vivo, human
In short: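 Renal function by Cockcroft-Gault. Parent and M11 plasma predose to 240 h by LC-MS/MS (1.00-750 ng/mL); unbound fraction by equilibrium dialysis at 4 h. Ln-parameters by one-way ANOVA; GMR with 90% CI.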

plasma protein = details: cited from earlier work
AAG = assay: Separate in vitro equilibrium dialysis study, binding to AAG; format: in vitro ADME; details: AAG (alpha-1-acid glycoprotein)
[3] = Safety and tolerability, renal impairment study; format: in vivo, human
[4] = Safety and tolerability, hepatic impairment study; format: in vivo, human
[5] = single oral 5 mg radiolabeled fruquintinib, healthy volunteers; cited from earlier work
[6] = cited from earlier work; remark: listed apart in the source
HSA = HSA (Homo sapiens, UniProt P02768); assay: Separate in vitro equilibrium dialysis study, binding to HSA; format: in vitro ADME; details: HSA (human serum albumin)
Chain of HSA (P02768 25-609): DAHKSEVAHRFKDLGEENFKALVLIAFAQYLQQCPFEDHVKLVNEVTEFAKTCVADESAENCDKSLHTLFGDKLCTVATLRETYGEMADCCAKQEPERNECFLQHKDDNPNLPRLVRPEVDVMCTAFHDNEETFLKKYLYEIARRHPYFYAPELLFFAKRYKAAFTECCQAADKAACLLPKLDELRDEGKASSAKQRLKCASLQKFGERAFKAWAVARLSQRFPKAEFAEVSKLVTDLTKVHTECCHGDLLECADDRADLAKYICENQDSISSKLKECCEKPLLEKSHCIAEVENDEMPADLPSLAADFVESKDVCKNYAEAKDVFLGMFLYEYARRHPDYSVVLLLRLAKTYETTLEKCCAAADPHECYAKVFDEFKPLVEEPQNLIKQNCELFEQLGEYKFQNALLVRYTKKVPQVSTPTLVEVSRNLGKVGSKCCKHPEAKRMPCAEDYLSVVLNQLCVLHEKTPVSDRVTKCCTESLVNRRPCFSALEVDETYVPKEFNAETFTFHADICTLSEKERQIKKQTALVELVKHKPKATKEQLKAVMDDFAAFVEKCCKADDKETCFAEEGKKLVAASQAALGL

[7] = cited from earlier work; remark: listed apart in the source
[8] = moderate hepatic impairment vs normal hepatic function
[9] = moderate renal impairment vs normal renal function
[10] = severe renal impairment compared with normal renal function
[11] = severe renal impairment vs normal renal function

Which “elimination half-life (t1/2)” value [1] does the source give for `CNC(=O)c1c(C)oc2cc(Oc3ncnc4cc(OC)c(OC)cc34)ccc12` [fruquintinib] here?
Its value is “approximately 42 h”.

And the weight-normalized apparent clearance [1]?
Its weight-normalized apparent clearance is “approximately 0.17 mL/min/kg”.

What about the “time to steady-state concentrations” value ([1]; consecutive QD dosing) of the same compound?
The value was 14 days.

What about the “median time to maximum plasma concentration (Tmax)” value ([1]; oral administration, patients with cancer) of the same compound?
The value was “approximately 2 h”.

And the accumulation at steady-state ([1]; relative to a single dose, QD dosing)?
Its accumulation at steady-state is “approximately 4 fold”.

And the fraction unbound at 1 µM [2]?
Its fraction unbound at 1 µM is 0.046.

What about the fraction unbound at 3 µM [2] of the same compound?
Its fraction unbound at 3 µM is 0.047.

And the fraction unbound at 10 µM [2]?
Its fraction unbound at 10 µM is 0.047.

And the “CL/F, mean (SD)” value (Hepatic impairment study; moderate hepatic impairment (Child-Pugh B), N = 8, single oral 2 mg)?
Its value is 17.4 mL/min.

And the “difference in dose-normalized Cmax” value (Hepatic impairment study; moderate hepatic impairment compared with normal hepatic function)?
The value was “less than 5%”.

And the AUCs lower (Hepatic impairment study; moderate hepatic impairment compared with normal hepatic function, dose normalized)?
Its AUCs lower is “approximately 10%”.

And the “LS GMR DN AUC0-inf [90% CI]” value (Hepatic impairment study; [8])?
The value was 0.91.

And the “LS GMR DN AUC0-t [90% CI]” value (Hepatic impairment study; [8])?
Its value is 0.89.

What about the “LS GMR DN Cmax [90% CI]” value (Hepatic impairment study; [8]) of the same compound?
The value was 1.04.

What about the “CL/F, mean (SD)” value (Hepatic impairment study; normal hepatic function, N = 8, single oral 5 mg) of the same compound?
Its value is 15.3 mL/min.

What about the “CL/F, mean (SD)” value (Renal impairment study; moderate renal impairment (CrCl 30-59 mL/min), N = 8, single oral 5 mg) of the same compound?
The value was 14.2 mL/min.

And the “difference across Cmax, AUC0-t, and AUC0-inf” value (Renal impairment study; moderate renal impairment compared with normal renal function)?
The value was “less than 8%”.

And the “LS GMR DN AUC0-inf [90% CI]” value (Renal impairment study; [9])?
Its value is 1.07.

What about the “LS GMR DN AUC0-t [90% CI]” value (Renal impairment study; [9]) of the same compound?
Its value is 1.06.

And the “LS GMR DN Cmax [90% CI]” value (Renal impairment study; [9])?
The value was 0.95.

And the “CL/F, mean (SD)” value (Renal impairment study; normal renal function, N = 8, single oral 5 mg)?
The value was 15.0 mL/min.

And the “CL/F, mean (SD)” value (Renal impairment study; severe renal impairment (CrCl 15-29 mL/min), N = 8, single oral 2 mg)?
Its value is 15.0 mL/min.

What about the “difference in AUCs” value (Renal impairment study; [10]) of the same compound?
The value was “less than 3%”.

What about the “dose-normalized Cmax lower” value (Renal impairment study; [10]) of the same compound?
Its value is “approximately 11%”.

What about the “LS GMR DN AUC0-inf [90% CI]” value (Renal impairment study; [11]) of the same compound?
Its value is 1.01.

What about the “LS GMR DN AUC0-t [90% CI]” value (Renal impairment study; [11]) of the same compound?
Its value is 0.97.

What about the “LS GMR DN Cmax [90% CI]” value (Renal impairment study; [11]) of the same compound?
Its value is 0.89.

What about the “protein binding in human plasma” value (plasma protein) of the same compound?
The value was “approximately 95%”.

What about the fraction unbound at 0.1 µM (AAG) of the same compound?
The fraction unbound at 0.1 µM was 0.356.

And the fraction unbound at 1 µM (AAG)?
Its fraction unbound at 1 µM is 0.358.

And the fraction unbound at 10 µM (AAG)?
The fraction unbound at 10 µM was 0.413.

What about the “participants with TEAEs” value ([3]; 3 of the 24 participants) of the same compound?
The value was 12.5%.

And the participants with headache ([3]; moderate renal impairment, one of eight, grade 1, nonserious, not related)?
The participants with headache was 12.5%.

And the participants with hypoglycemia ([3]; moderate renal impairment, one of eight, grade 3, nonserious, not related)?
The participants with hypoglycemia was 12.5%.

And the “participants with eye pruritis and periorbital edema” value ([3]; normal renal function, one of eight, grade 1, nonserious, not related)?
Its value is 12.5%.

What about the “participants with treatment emergent adverse events (TEAEs)” value ([4]; 4 of the 16 participants, all TEAEs in moderate hepatic impairment) of the same compound?
The value was 25.0%.

What about the tolerability ([4]; both studies, single dose 2 or 5 mg) of the same compound?
Its tolerability is “generally well tolerated”.

What about the “participants with treatment-related TEAEs” value ([4]; hepatic impairment study, three of 16 participants) of the same compound?
Its value is 18.8%.

And the participants with dizziness ([4]; moderate hepatic impairment, one of 8, grade 1, nonserious, related)?
The participants with dizziness was 12.5%.

And the “participants with urinary tract infection” value ([4]; moderate hepatic impairment, one of 8, grade 2, nonserious, not related)?
The value was 12.5%.

What about the “dose recovered in feces” value [5] of the same compound?
The value was 30%.

And the “dose recovered in urine” value [5]?
The value was “approximately 60%”.

And the “dose recovered unchanged in feces” value [5]?
Its value is 5%.

And the “dose recovered unchanged in urine” value [5]?
The value was 0.5%.

What about the “inter-individual variability in apparent oral clearance” value [6] of the same compound?
The value was 26%.

And the “impact of mild to moderate renal impairment and mild hepatic impairment on PK” value ([6]; population PK analysis)?
The value was “no clinically meaningful impact”.

And the fraction unbound at 0.1 µM (HSA)?
The fraction unbound at 0.1 µM was 0.0565.

And the fraction unbound at 1 µM (HSA)?
Its fraction unbound at 1 µM is 0.0635.

What about the fraction unbound at 10 µM (HSA) of the same compound?
Its fraction unbound at 10 µM is 0.0627.

What about the “change in fruquintinib exposure” value ([7]; co-administration with itraconazole, a strong CYP3A inhibitor) of the same compound?
The value was “did not result in clinically meaningful change”.

And the “reduction of fruquintinib exposure” value ([7]; concurrent use of rifampin, a strong metabolic enzyme inducer)?
Its value is “approximately 65%”.
